Source: PubChem BioAssay AID504846 (Johns Hopkins Ion Channel Center, 2011)
Activity calls are given as the source filed them.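 How the source made its calls: active means blocks the KCNK9 potassium channel at some tested concentration and gives a dose response curve; inactive means the rest.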

These molecules were tested against Potassium channel subfamily K member 9 (Homo sapiens) (UniProt Q9NPC2) (assay: KCNK9 potassium channel inhibitors, SAR follow-up, HEK293 cells, thallium flux (AID 504846)). Settings: HEK293-KCNK9, FluxOR thallium flux fluorescence; series mostly up to 30 µM; flux ratio, lower = inhibition: at the top concentration.
Outline: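 assay system = HEK293 cells stably expressing KCNK9, loaded with FluxOR thallium-sensitive dye | probe or stimulus = K2SO4 and Tl2SO4 flux stimulus (stock 25 mM, 7 mM) | dosing = concentration-response series | timing = 20 min room-temperature compound exposure, 110 s post-stimulus read | measured by = kinetic FluxOR thallium-flux fluorescence measurement | repeats = replicate dose series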

Sequence of Potassium channel subfamily K member 9 (Homo sapiens) (Q9NPC2 whole entry, looked up): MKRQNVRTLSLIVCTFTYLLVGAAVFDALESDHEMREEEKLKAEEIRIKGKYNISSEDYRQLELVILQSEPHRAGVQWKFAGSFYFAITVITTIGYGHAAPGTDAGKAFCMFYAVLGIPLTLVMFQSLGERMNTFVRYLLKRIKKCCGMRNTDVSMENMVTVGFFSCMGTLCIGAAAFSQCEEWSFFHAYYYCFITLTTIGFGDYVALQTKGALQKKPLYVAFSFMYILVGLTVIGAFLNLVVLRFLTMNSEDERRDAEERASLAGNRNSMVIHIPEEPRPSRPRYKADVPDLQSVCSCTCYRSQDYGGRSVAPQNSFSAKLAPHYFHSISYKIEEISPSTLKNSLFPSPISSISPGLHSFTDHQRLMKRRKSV

Flux ratio, lower = inhibition, inactive:
Cc1cccc(NC(=O)c2cccc(NC(=O)c3ccccc3)c2)c1 0.844
Cc1cccc(C(=O)Nc2cccc(C(=O)Nc3ccccc3)c2)c1 0.726
Cc1cccc(C(=O)Nc2ccccc2C(=O)Nc2ccccc2)c1 0.782
Cc1cccc(NC(=O)c2ccccc2NC(=O)c2ccccc2)c1 0.812
Cc1cccc(C(=O)Nc2ccc(C(=O)Nc3ccccc3)cc2)c1 0.771
